Assay results published in ChEMBL document CHEMBL1944595, “1,4-diarylpiperazines and analogs as anti-tubercular agents: synthesis and biological evaluation” (Eur J Med Chem, 2012).
≈ marks a conversion by molar mass, not a printed value.

Columns and labels:
Type in all cases: functional
[1] = test system: Mycobacterium tuberculosis; test: Antibacterial activity against Mycobacterium tuberculosis H37Rv harboring pSMT1 encoding Vibrio harveyi luxAB gene at 10 uM after 7 days by luminometric analysis; conditions: 168 h, read-out: GI
How it was run: (§1)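 Same extracellular assay. Bacteria seeded at 1000 RLU per well in Sauton + 10% FCS. Compounds added from 1 mM DMSO stocks to final 10, 1 or 0.1 per well. Incubated 7 days at 37 °C, 5% CO2. Wells harvested, washed four times with PBS and pooled. 1% n-decanal added and luminescence read over 10 s. Percent growth inhibition calculated against untreated control cultures.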

[2] = test system: Mycobacterium tuberculosis; test: Antibacterial activity against Mycobacterium tuberculosis H37Rv harboring pSMT1 encoding Vibrio harveyi luxAB gene at 1 uM after 7 days by luminometric analysis; conditions: 168 h, read-out: GI; how it was run: as §1
[3] = test system: Mycobacterium tuberculosis; test: Antibacterial activity against Mycobacterium tuberculosis H37Rv harboring pSMT1 encoding Vibrio harveyi luxAB gene at 0.1 uM after 7 days by luminometric analysis; conditions: 168 h, read-out: GI; how it was run: as §1
[4] = test system: Mycobacterium tuberculosis; test: Antibacterial activity against Mycobacterium tuberculosis H37Rv harboring pSMT1 encoding Vibrio harveyi luxAB gene infected in mouse J774.A1 cells at 0.5 uM after 5 days by luminometric analysis; conditions: J774.A1, 120 h, read-out: GI
How it was run: (§2)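 J774.A1 macrophages seeded at 40 000 per well and rested overnight. Infected with 4000 RLU of luminescent H37Rv (MOI 0.1) in DMEM with penicillin/Fungizone, with compound dilutions added. Treated 5 days, then washed, given 1 h 1% gentamicin, and lysed with 1% Triton X-100. Lysate luminescence read over 10 s with n-decanal. Inhibition relative to untreated infected cells; six replicate cultures.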

[5] = test system: Mycobacterium tuberculosis; test: Antibacterial activity against Mycobacterium tuberculosis H37Rv harboring pSMT1 encoding Vibrio harveyi luxAB gene infected in mouse J774.A1 cells at 1 uM after 5 days by luminometric analysis; conditions: J774.A1, 120 h, read-out: GI; how it was run: as §2
[6] = test system: Mycobacterium tuberculosis; test: Antibacterial activity against Mycobacterium tuberculosis H37Rv harboring pSMT1 encoding Vibrio harveyi luxAB gene infected in mouse J774.A1 cells at 2 uM after 5 days by luminometric analysis; conditions: J774.A1, 120 h, read-out: GI; how it was run: as §2
[7] = test system: Mycobacterium tuberculosis; test: Antibacterial activity against Mycobacterium tuberculosis H37Rv harboring pSMT1 encoding Vibrio harveyi luxAB gene after 7 days by luminometric analysis; conditions: 168 h
[8] = test system: Mycobacterium tuberculosis; test: Antimicrobial activity against multidrug-resistant Mycobacterium tuberculosis LAM1 by BACTEC 460-TB method
How it was run: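 Clinical MDR LAM-1 isolate, resistant to isoniazid, rifampicin, rifabutin and prothionamide. Pre-cultured in 7H9-based BACTEC vial to growth index 300. 100 µL inoculated into a new vial with compound dilutions prepared in 7H9 + 10% OADC. GI read daily. MIC99 determined by comparison with an untreated culture diluted 100-fold at inoculation.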

SMILES | inhibition of growth at 10 µM [1] | inhibition of growth at 1 µM [2] | inhibition of growth at 0.1 µM [3] | inhibition in vivo at 0.5 µM [4] | inhibition in vivo at 1 µM [5] | inhibition in vivo at 2 µM [6] | MIC50 [7] | MIC99 [8]
O=[N+]([O-])c1ccc(N2CCN(c3ccccc3)CC2)cc1 | 26% | < 10% | < 10% | – | – | – | – | –
O=[N+]([O-])c1ccc(NCCNc2ccc([N+](=O)[O-])cc2)cc1 | 16% | < 10% | < 10% | – | – | – | – | –
O=[N+]([O-])c1ccc(N2CCN(c3ccc([N+](=O)[O-])cc3)CC2)cc1 | 13% | 10% | < 10% | – | – | – | – | –
Nc1ccc(N2CCN(c3ccccc3)CC2)cc1 | 30% | < 10% | < 10% | – | – | – | – | –
N#Cc1ccc(N2CCN(c3ccccc3)CC2)cc1 | 23% | < 10% | < 10% | – | – | – | – | –
Nc1ccc(N2CCN(c3ccc(N)cc3)CC2)cc1 | 27% | 10% | < 10% | – | – | – | – | –
N#Cc1ccc(N2CCN(c3ccc(C#N)cc3)CC2)cc1 | 22% | < 10% | < 10% | – | – | – | – | –
O=[N+]([O-])c1ccccc1NCCNc1ccccc1[N+](=O)[O-] | < 10% | < 10% | < 10% | – | – | – | – | –
O=[N+]([O-])c1cccc(NCCNc2cccc([N+](=O)[O-])c2)c1 | 13% | < 10% | < 10% | – | – | – | – | –
N#Cc1ccc(NCCNc2ccc(C#N)cc2)cc1 | 10% | < 10% | < 10% | – | – | – | – | –
N#Cc1ccccc1NCCNc1ccccc1C#N | < 10% | < 10% | < 10% | – | – | – | – | –
N#Cc1cccc(NCCNc2cccc(C#N)c2)c1 | < 10% | < 10% | < 10% | – | – | – | – | –
Cl.N=C(N)c1ccc(N2CCN(c3ccccc3)CC2)cc1 | 14% | < 10% | < 10% | -0.47% | 0.41% | 1.83% | 29.6 µM | –
CNC(=N)c1ccc(N2CCN(c3ccccc3)CC2)cc1.Cl | 16% | < 10% | < 10% | -0.8% | 6.43% | 14.9% | 15.9 µM | –
CCNC(=N)c1ccc(N2CCN(c3ccccc3)CC2)cc1.Cl | 10% | < 10% | < 10% | 3.93% | 13.4% | 22.5% | 11.9 µM | –
CCCNC(=N)c1ccc(N2CCN(c3ccccc3)CC2)cc1.Cl | 33% | < 10% | < 10% | 5.62% | 12.9% | 26.1% | 7.01 µM | –
CCCCNC(=N)c1ccc(N2CCN(c3ccccc3)CC2)cc1.Cl | 66% | < 10% | < 10% | 25.6% | 31.6% | 50.6% | 2.16 µM | –
CCCCCNC(=N)c1ccc(N2CCN(c3ccccc3)CC2)cc1.Cl | 95% | 39% | < 10% | 44.7% | 53.6% | 64.7% | 1.2 µM | 3.85 µM
CCCCCCNC(=N)c1ccc(N2CCN(c3ccccc3)CC2)cc1.Cl | 99% | 91% | 49% | 67.1% | 79.2% | 88.1% | 0.264 µM | 2.11 µM
CCCCCCCNC(=N)c1ccc(N2CCN(c3ccccc3)CC2)cc1.Cl | 100% | 94% | 47% | 61.1% | 64.2% | 83.3% | 0.091 µM | 1.48 µM
CCCCCCCCNC(=N)c1ccc(N2CCN(c3ccccc3)CC2)cc1.Cl | 100% | 94% | 61% | 15.2% | 31.1% | 71.6% | 0.072 µM | 1.17 µM
CCCCCCCCCCCCNC(=N)c1ccc(N2CCN(c3ccccc3)CC2)cc1.Cl | 100% | 97% | 68% | 10.7% | 23.4% | 44.9% | 0.052 µM | 0.95 µM
CCC(CC)NC(=N)c1ccc(N2CCN(c3ccccc3)CC2)cc1 | 67% | 19% | < 10% | – | – | – | – | –
N=C(N)c1ccc(NCCNc2ccccc2)cc1 | < 100% | < 10% | < 10% | – | – | – | – | –
CCC(CC)NC(=N)c1ccc(NCCNc2ccccc2)cc1 | 63% | 19% | 10% | – | – | – | – | –
CCCCCCNC(=N)c1ccc(NCCNc2ccccc2)cc1 | 93% | 48% | 23% | – | – | – | – | –
N=C(NCCc1ccccc1)c1ccc(N2CCN(c3ccccc3)CC2)cc1 | 97% | 56% | < 10% | – | – | – | – | –
NNC(=O)c1ccncc1 [ISONIAZID] | 100% | 100% | 98% | 9.77% | 29.4% | 51.4% | 0.465 µM (≈ 0.0638 µg/mL) | –
